# Experimental data as given in PMC3743796 (Open journal of clinical diagnostics, 2013).
# No end group written: not given here.
# How the values were obtained:
# [1] = system: endothelial and tumor cells; assay: Cell migration/invasion assays, endothelial and tumor cells; format: cell-based, human; details: SCNH2 10 pM, APL-13 10 nM, SM inhibitors 10 μM, n = 3
# Procedure, shortened: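 Chemotaxis plates: agonist peptides and 10 μM small-molecule inhibitors or 100 μg/ml immune IgG in FBS-free medium in the lower wells; 8000-10,000 cells/well (e.g. HUVEC) in FBS-free medium on the upper membrane, uncoated for migration or rat-tail collagen I-coated for invasion. Incubated 5-24 h at 37 °C/5% CO2/100% humidity. Membranes methanol-fixed, stained with 0.5% crystal violet, upper cells removed, underside cells photographed and counted.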
# [2] = system: PI3K/Akt in MCF-7 cells; assay: Western blot, peptide-induced PI3K/Akt phosphorylation in MCF-7; format: cell-based, human
# [3] = system: PI3K/Akt in HMEC-1 cells; assay: Western blot, peptide-induced PI3K/Akt phosphorylation in HMEC-1; format: cell-based, human
# [4] = system: p44/42 MAPK signaling pathway in MCF-7 cells
# [5] = system: p44/42 MAPK in HMEC-1 cells
# [6] = system: PI3K/Akt and p44/42 MAPK signaling pathways; assay: CTX/PTX sensitivity assay; format: cell-based
# [7] = system: P-p44/42 MAPK in NMuMG cells; assay: Western blot, phosphorylation of p44/42 MAPK in NMuMG; format: cell-based, murine; details: maximum of dose response
# [8] = system: CAM of 10-day-old shell-less embryos; assay: Chorioallantoic membrane in chick embryo; format: in vivo; details: 66 hours
# [9] = system: rat aortic rings; assay: Rat aortic ring assay; format: cell-based; details: 6 days, p < 0.05
# [10] = system: HUVEC cells; assay: Cell migration assay, HUVEC; format: cell-based, human; details: for peptide response hierarchy in molar potency for mediating cell movement: HUVEC migration
# Procedure, shortened: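 Transwell-type chemotaxis plate with uncoated membrane. Test peptides and VEGF-A, at a range of concentrations, in FBS-free medium in bottom wells; 8000–10,000 HUVEC/well in FBS-free medium on top. Incubated 5–24 h at 37°C/5% CO2/100% humidity. Membranes methanol-fixed 5 min and stained with 0.5% crystal violet; upper cells removed. Bottom adherent cells photographed and counted.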
# [11] = system: SCNH2 receptor in enriched MB435 cells; assay: FACS binding inhibition assay with bSCNH2/SA488, enriched MB435; set-up: species or system human; details: enriched MB435, 50 μM peptide, 5 μM bSCNH2 + 10 μg/ml SA488, FACS
# [12] = system: P-PI3K/Akt in NMuMG cells; assay: Western blot, phosphorylation of PI3K/Akt in NMuMG; format: cell-based, murine; details: maximum of dose response
molecule,measurement,setting,value
c1cc(CN2CCCNCCNCCCNCC2)ccc1CN1CCCNCCNCCCNCC1 [AMD3100],suppression of SCNH2 and APL-13 induced cell migration and invasion,[1],effectively suppressed
O=c1cc(N2CCOCC2)oc2c(-c3ccccc3)cccc12 [LY294002],block of APL-13 induced phosphorylation of PI3K/Akt,[2],75%
same,block of SCNH2 induced phosphorylation of PI3K/Akt,[2],93%
same,suppression of SCNH2 and APL-13 induced cell migration and invasion,[1],effectively suppressed
same,inhibition of APL-13 induced phosphorylation of PI3K/Akt,[3],98%
same,inhibition of SCNH2 induced phosphorylation of PI3K/Akt,[3],96%
CC(C)(C)Cn1c(N)nc2ccc(-c3[nH]c(C(C)(C)C)nc3-c3ccc(F)cc3)nc21 [LY2228820],suppression of SCNH2 and APL-13 induced cell migration and invasion,[1],effectively suppressed
N#CC(=C(/N)Sc1ccccc1N)/C(C#N)=C(/N)Sc1ccccc1N [U0126],suppression of APL-13 induced phosphorylation of p44/42 MAPK,[4],97%
same,suppression of SCNH2 induced phosphorylation of p44/42 MAPK,[4],97%
same,suppression of APL-13 induced phosphorylation of p44/42 MAPK,[5],95%
same,suppression of SCNH2 induced phosphorylation of p44/42 MAPK,[5],98%
same,suppression of SCNH2 and APL-13 induced cell migration and invasion,[1],effectively suppressed
Apelin-13 [APL-13],effect of CTX on peptide signaling (kinase activation),"[6]; CTX treatment, Western blot",indifferent
same,effect of PTX on peptide signaling (kinase activation),"[6]; PTX pretreatment overnight, 100 pM peptide 10 min",sensitive
same,maximum P-p44/42 MAPK compared to the control,[7],5 folds
same,neovascularization at all of the tested concentrations,"[8]; angiogenic index, p < 0.005",dramatically induced neovascularization
same,concentration inducing the maximum neovascularization,"[8]; p < 0.005, no statistical difference to VEGF-A at 1 nM",100 nM
same,concentration inducing maximal vessel sprouting,[9],10 nM
same,peptide response hierarchy in molar potency for mediating cell movement,[10],SCNH2 > VEGF-A > APL-13
same,maximal stimulating concentration,"[10]; cell migration, dose-response on HUVEC",10 nM
same,block of the binding of bSCNH2,[11],ineffective
same,maximum P-PI3K/Akt compared to the control,[12],8 folds
adrenomedullin [AM],block of the binding of bSCNH2,[11],ineffective
arginine vasopressin [AVP],block of the binding of bSCNH2,[11],ineffective
"gastrin-releasing peptide (VPLPAGGGTVLTKMYPRGNHWAVGHLM-NH2; UniProt P07492 24-50, looked up) [GRP]",block of the binding of bSCNH2,[11],ineffective
luteinizing hormone-releasing hormone [LHRH],block of the binding of bSCNH2,[11],ineffective
oxytocin [OXT],block of the binding of bSCNH2,[11],ineffective
vascular endothelial growth factor A [VEGF-A],peptide response hierarchy in molar potency for mediating cell movement,[10],SCNH2 > VEGF-A > APL-13
